The chains are these.
B1: NELF-E aptamer (parent)
chain: CCCAACGACUGCCGAGCGAGAUUACGCUUGAGCGCCCCACUGAGGAUGCCCACGGGCGAUUGGGGCACGG

Variants of B1 are the subject of this data set. In words: HiTS-RAP. As to conditions: with NELF-E (Drosophila). The gist of the method: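 Aptamer DNA templates carrying a T7 promoter and ter site were sequenced on an Illumina GAIIx flowcell, then transcribed in situ by T7 RNA polymerase and halted by GST-Tus (30 minutes, 37°C). Clusters were imaged after 30-minute room-temperature equilibration with NELF-E-mOrange at 0.064 to 1000 nM in HEPES binding buffer, and only the first binding curve was used. Intensities were normalised to sequencing intensity and averaged per sequence. Kd came from weighted Hill fits, keeping fits with variance below 1,000,000.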
CCCAACGAGUGCCGAGCGAGAUUACGCUUGAGCGCCCCACCGAGGAUGCCCACGGGCGAUUGGGGCACGG [C9G U41C]: the Kd stood at 80.7 nM.

With CCCAACGAGUGCCGAGCGAGAUUACGCUUGAGCGCCCCACUGAGGAUGCCCACGGGCGAUUGGGGUACGG [C9G C66U], the Kd stood at 5.54 nM.

Regarding CCCAACGAGUGCCGAGCGAGAUUACGCUUGAGCGCCCCACUGAGGAUGCCCACAGGCGAUUGGGGCACGG [C9G G54A], the dissociation constant Kd is 17 nM.

For CCCAACGAGUGCCGAGCGAGAUUACGCUUGAGCGCCCCACUGAGGAUGCCCACUGGCGAUUGGGGCACGG [C9G G54U], the Kd is 6.83 nM.

With CCCAACGAGUGCCGAGCGAGAUUACGCUUGAGCGCCCCACUGAGGAUGCCUACGGGCGAUUGGGGCACGG [C9G C51U], the dissociation constant Kd amounted to 8.2 nM.

As for CCCAACGAGUGCCGAGCGAGAUUACGCUUGAGCGCCCCACUGAGGAUGCCAACGGGCGAUUGGGGCACGG [C9G C51A], the dissociation constant Kd is 8.9 nM.

As to CCCAACGAUUGGCGAGCGAGAUUACGCUUGAGCGCCCCACUGAGGAUGCCCACGGGCGAUUGGGGCACGG [C9U C12G], the dissociation constant (Kd) is 6.92 nM.

As to CCCAACGAGUGCCGAGCGAGAGUACGCUUGAGCGCCCCACUGAGGAUGCCCACGGGCGAUUGGGGCACGG [C9G U22G], the Kd came to 5.5 nM.

As to CCCAACGAGUGCCGAGCGAGACUACGCUUGAGCGCCCCACUGAGGAUGCCCACGGGCGAUUGGGGCACGG [C9G U22C], the Kd is 6.33 nM.

Turning to CCCAACGAGUGCCGAGCGAGAUGACGCUUGAGCGCCCCACUGAGGAUGCCCACGGGCGAUUGGGGCACGG [C9G U23G], the Kd came out at 5.35 nM.

Take CCCAACGAGUGCCGAGCGAGAUCACGCUUGAGCGCCCCACUGAGGAUGCCCACGGGCGAUUGGGGCACGG [C9G U23C]: the Kd is 4.37 nM.

Turning to CCCAACGAGUGCCGAGCGAGAUAACGCUUGAGCGCCCCACUGAGGAUGCCCACGGGCGAUUGGGGCACGG [C9G U23A], the Kd was 6.12 nM.

In the case of CCCAACGAGUGCCGAGCGAGAUUACGCUUGAGCGCCCCACUGAGGAUGCCCACGUGCGAUUGGGGCACGG [C9G G55U], the Kd came out at 8.84 nM.

In the case of CCCAACGAGUGCCGAGCGAGAUUACGCUUGAGCGCCCCACUGAGGAUGCCCACGAGCGAUUGGGGCACGG [C9G G55A], the Kd was determined as 10.3 nM.

Regarding CCCAACGAGUGCCGAGCAAGAUUACGCUUGAGCGCCCCACUGAGGAUGCCCACGGGCGAUUGGGGCACGG [C9G G18A], the Kd is 6.15 nM.

For CCCAACGAGUGCCGAGCUAGAUUACGCUUGAGCGCCCCACUGAGGAUGCCCACGGGCGAUUGGGGCACGG [C9G G18U], the dissociation constant (Kd) worked out at 6.65 nM.

As for CCCAACGAGUGCCAAGCGAGAUUACGCUUGAGCGCCCCACUGAGGAUGCCCACGGGCGAUUGGGGCACGG [C9G G14A], the Kd was found to be 6.55 nM.

Regarding CCCAACGAGUGCCUAGCGAGAUUACGCUUGAGCGCCCCACUGAGGAUGCCCACGGGCGAUUGGGGCACGG [C9G G14U], the Kd is 6.47 nM.

As for CCCAACGAGUGCCGAGCGAGAUUACGCUUGAGCGCCCCACUGAGGAUGCCCACGGGCGAUAGGGGCACGG [C9G U61A], the Kd amounted to 35.2 nM.

As to CCCAACGAGUGCCGAGCGAGAUUACGCUUGAGCGCCCCACUGAGGAUGCCCACGGGCGAUCGGGGCACGG [C9G U61C], the equilibrium dissociation constant (Kd) came to 89.2 nM.

In the case of CCCAACGAGUGCCGAGCGAGAUUACGCUUGAGCGCCCCACUGAGGAUGCCCACGGGCGAUUGGCGCACGG [C9G G64C], the Kd was found to be 5.75 nM.

For CCCAACGAGUGCCGAGCGAGAUUACGCUUGAGCGCCCCACUGAGGAUGCCCACGGGCGAUUGGAGCACGG [C9G G64A], the Kd came out at 8.13 nM.

Regarding CCCAACGAGUGCCGAGCGAGAUUACGCUUGAGCGCCCCACUGAGGAUGCCCACGGGCGAUUGGUGCACGG [C9G G64U], the Kd worked out at 8.07 nM.

For the variant CCCAACGAUUGCCGAGCGAGAUUGCGCUUGAGCGCCCCACUGAGGAUGCCCACGGGCGAUUGGGGCACGG [C9U A24G], the Kd is 5.62 nM.

For the variant CCCAACGAGUGCCGAGCGAGAUUACGCUUGAGCGCCCCACUGAGGAUGCCCACGGGUGAUUGGGGCACGG [C9G C57U], the Kd was 7.56 nM.

As to CCCAACGAGUGCCGAGCGAGAUUACGCUUGAGCGCCCCACUGAAGAUGCCCACGGGCGAUUGGGGCACGG [C9G G44A], the dissociation constant (Kd) stood at 17.8 nM.

CCCAACGAGUGCCGAGCGAGAUUACGCUUGAGCGCCCCACUGAUGAUGCCCACGGGCGAUUGGGGCACGG [C9G G44U]: the dissociation constant Kd turned out to be 9.09 nM.

For the variant CCCAACGAGUGCCGAGCGAUAUUACGCUUGAGCGCCCCACUGAGGAUGCCCACGGGCGAUUGGGGCACGG [C9G G20U], the equilibrium dissociation constant (Kd) turned out to be 7.26 nM.

Regarding CCCAACGAGUGCCGAGCGAAAUUACGCUUGAGCGCCCCACUGAGGAUGCCCACGGGCGAUUGGGGCACGG [C9G G20A], the Kd was determined as 6.64 nM.

As for CCCAACGAGUGCCGAGCGAGAUUACGCUUGAGCGCCCCACUGAGGAUGCACACGGGCGAUUGGGGCACGG [C9G C50A], the Kd was 23.5 nM.

For CCCAACGAGUGCCGAGCGAGAUUACGCUUGAGCGCCCCACUGAGGAUGCUCACGGGCGAUUGGGGCACGG [C9G C50U], the Kd is 13.5 nM.

Consider CCCAACGAGUGCCGAGCGAGAUUACGCUUGAGCGCCCCACUGAGGAUGCGCACGGGCGAUUGGGGCACGG [C9G C50G], for which the dissociation constant Kd worked out at 7.4 nM.

CCCAACGAGUGCCGAACGAGAUUACGCUUGAGCGCCCCACUGAGGAUGCCCACGGGCGAUUGGGGCACGG [C9G G16A]: the dissociation constant Kd was 5.72 nM.

Consider CCCAACGAGUGCCGAUCGAGAUUACGCUUGAGCGCCCCACUGAGGAUGCCCACGGGCGAUUGGGGCACGG [C9G G16U], for which the dissociation constant Kd amounted to 6.45 nM.

Take CCCAACGAGUGCCGAGCGAGAUUACGCUUGAGCGCCCCACUGAGGAUGUCCACGGGCGAUUGGGGCACGG [C9G C49U]: the Kd was 23.1 nM.

With CCCAACGAUUGCCGAGCGGGAUUACGCUUGAGCGCCCCACUGAGGAUGCCCACGGGCGAUUGGGGCACGG [C9U A19G], the Kd was 5.01 nM.

For CCCAACGAGGGCCGAGCGAGAUUACGCUUGAGCGCCCCACUGAGGAUGCCCACGGGCGAUUGGGGCACGG [C9G U10G], the Kd is 5.46 nM.

As for CCCAACGAGAGCCGAGCGAGAUUACGCUUGAGCGCCCCACUGAGGAUGCCCACGGGCGAUUGGGGCACGG [C9G U10A], the Kd amounted to 6.51 nM.

On to CCCAACGAGCGCCGAGCGAGAUUACGCUUGAGCGCCCCACUGAGGAUGCCCACGGGCGAUUGGGGCACGG [C9G U10C], for which the Kd was 5.98 nM.

A word on the Kd: it is the free concentration of one partner at which half of the binding sites on the other are occupied at equilibrium, for simple one-to-one binding.

For the origin of these results see the RNAGym collection of RNA variant scans (doi:10.1038/nmeth.2970).
